Source: PubChem BioAssay AID624324 (Broad Institute, 2012)
The source made the active and inactive calls.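 How the source made its calls: active means fitted AC50 at or under twice the sample's top valid tested dose, with viability loss; inconclusive means flat curve with 30 to 70% viability loss, or poor fit; inactive means the rest, including shifts toward viability gain.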

system: not listed separately; assay: A375 melanoma cell viability loss, dose response, counter-screen for MITF inhibitor project, CellTiter-Glo luminescence, dry powder, set 3 (AID 624324); conditions: A375 melanoma viability, CellTiter-Glo ATP luminescence, 24 h; at 35 µM (top of the series)
Method in brief: (§1)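 assay system = A375 melanoma cells, MITF-independent | quantity = 3000 A375 cells seeded per well | incubation = 24 h exposure at 37 °C, 5 min detection at RT | measured by = ATP luminescence, CellTiter-Glo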

Structure (SMILES) | activity change, negative = viability loss
O=C(NC1=C(N2CCN(c3ccccc3)CC2)C(=O)c2ccccc2C1=O)c1ccccc1 | -7.51% (inactive)
NC1=C(c2ccc(OC(F)(F)F)cc2)C(=O)c2ccccc2C1=O | -5.51% (inactive)
C=CCNC1=C(NCC=C)C(=O)c2ccccc2C1=O | 1.61% (inactive)
NC1=C(c2ccccc2)C(=O)c2ccccc2C1=O | -6.89% (inactive)
CN1CCN(C2=C(NS(=O)(=O)c3ccc(Br)cc3)C(=O)c3ccccc3C2=O)CC1 | 1% (inactive)
O=C1C(NS(=O)(=O)c2ccc(Br)cc2)=C(N2CCN(c3ccccc3)CC2)C(=O)c2ccccc21 | 0.602% (inactive)
CN1CCN(C2=C(NS(=O)(=O)c3cccs3)C(=O)c3ccccc3C2=O)CC1 | 12.4% (inactive)
C=CCNC1=C(NCCCN2CCOCC2)C(=O)c2ccccc2C1=O | 1.84% (inactive)
COc1ccc(C2=C(NC(=O)c3ccc(OC)cc3-c3cccc(OC)c3)C(=O)c3ccccc3C2=O)cc1 | 4.86% (inactive)

system: A375 melanoma viability, CellTiter-Glo ATP luminescence, 24 h; assay: as above; conditions: not given
Method in brief: as §1

Structure (SMILES) | AC50
O=C1C(Nc2ccccc2)=C(NS(=O)(=O)c2ccccc2[N+](=O)[O-])C(=O)c2ccccc21 | > 70 µM (inactive)
COc1ccc(C2=C(NC(=O)c3ccccc3Cl)C(=O)c3ccccc3C2=O)cc1 | 12.2 µM
O=C(NC1=C(c2ccc(OC(F)(F)F)cc2)C(=O)c2ccccc2C1=O)c1ccccc1F | 36.6 µM
C=CCNC1=C(NC(=O)c2ccccc2)C(=O)c2ccccc2C1=O | > 70 µM (inactive)
CC(=O)N(C)C1=C(N2CCCCC2)C(=O)c2ccccc2C1=O | 29.1 µM
COc1cccc(C2=C(NC(=O)c3ccccc3)C(=O)c3ccccc3C2=O)c1 | 16.2 µM
O=C(NC1=C(c2ccccc2)C(=O)c2ccccc2C1=O)c1ccco1 | 13.8 µM
COc1ccc(C(=O)NC2=C(c3ccc(OC)cc3)C(=O)c3ccccc3C2=O)cc1 | 14.9 µM
CC1CCN(CC(CS(=O)(=O)c2ccc([N+](=O)[O-])cc2)N2CCC(C)CC2)CC1 (configuration not stated) | > 70 µM (inactive)
O=C1C(Nc2ccccc2)=C(N2CCOCC2)C(=O)c2ccccc21 | > 70 µM (inactive)
O=C1C(NS(=O)(=O)c2cccs2)=C(N2CCCCC2)C(=O)c2ccccc21 | > 70 µM (inactive)
CC(=O)NC1=C(c2ccccc2)C(=O)c2ccccc2C1=O | 12.1 µM
COc1ccc(C2=C(NC(=O)c3cccc(OC)c3)C(=O)c3ccccc3C2=O)cc1 | 27.2 µM
COc1ccc(C2=C(NC(=O)c3ccccc3OC)C(=O)c3ccccc3C2=O)cc1 | 25.5 µM
Cc1ccc(C(=O)NC2=C(c3ccc(OC(F)(F)F)cc3)C(=O)c3ccccc3C2=O)o1 | 30.4 µM
O=C(NC1=C(c2ccccc2)C(=O)c2ccccc2C1=O)c1ccccc1 | 27.9 µM
C=CCNC1=C(NCCN(CC)CC)C(=O)c2ccccc2C1=O | 35.2 µM
O=C1C(NS(=O)(=O)c2cccs2)=C(N2CCOCC2)C(=O)c2ccccc21 | > 70 µM (inactive)
O=C(NC1=C(c2ccc(OC(F)(F)F)cc2)C(=O)c2ccccc2C1=O)c1ccccc1 | 23.6 µM
O=C(NC1=C(N2CCSCC2)C(=O)c2ccccc2C1=O)c1ccc(Br)cc1 | > 70 µM (inactive)
COC1=C(NS(=O)(=O)c2ccccc2)C(=O)c2ccccc2C1=O | > 70 µM (inactive)

Structure (SMILES) | AC50
CN1CCN(C2=C(Nc3ccccc3)C(=O)c3ccccc3C2=O)CC1 | 27.2 µM
O=C1C(Nc2ccccc2)=C(N2CCN(c3ccccc3)CC2)C(=O)c2ccccc21 | > 70 µM (inactive)
CCN1CCN(C2=C(NS(=O)(=O)c3ccc(Br)cc3)C(=O)c3ccccc3C2=O)CC1 | > 70 µM (inactive)
C=CCNC1=C(N(C)C(C)=O)C(=O)c2ccccc2C1=O | 9.29 µM
O=C1C(NS(=O)(=O)c2ccc(Br)s2)=C(N2CCOCC2)C(=O)c2ccccc21 | > 70 µM (inactive)
O=C1C(NS(=O)(=O)c2ccc(Br)cc2)=C(N2CCSCC2)C(=O)c2ccccc21 | > 70 µM (inactive)
CCN(CC)CCNC1=C(Nc2ccccc2)C(=O)c2ccccc2C1=O | > 70 µM (inactive)
C=CCNC1=C(NS(=O)(=O)c2ccc(Br)cc2)C(=O)c2ccccc2C1=O | > 70 µM (inactive)
CC(=O)NC1=C(c2cccc(Cl)c2)C(=O)c2ccccc2C1=O | 9.51 µM
C=CCNC1=C(NS(=O)(=O)c2cccs2)C(=O)c2ccccc2C1=O | > 70 µM (inactive)
O=C(NC1=C(N2CCOCC2)C(=O)c2ccccc2C1=O)c1ccccc1 | 26.9 µM
NC1=CC(=O)c2ccccc2C1=O | > 70 µM (inactive)
O=C(NC1=C(c2ccc(OC(F)(F)F)cc2)C(=O)c2ccccc2C1=O)c1ccco1 | 28 µM
CC(=O)N(C)C1=C(N2CCN(C)CC2)C(=O)c2ccccc2C1=O | 15.6 µM
CC(=O)N(C)C1=C(N2CCOCC2)C(=O)c2ccccc2C1=O | 32.9 µM
C=CCNC1=C(N2CCN(CC)CC2)C(=O)c2ccccc2C1=O | 15.7 µM
COc1ccc(C2=C(NC(=O)c3ccc(Cl)cc3)C(=O)c3ccccc3C2=O)cc1 | 27.7 µM
CN1CCN(C2=C(NC(=O)c3ccc(Br)cc3)C(=O)c3ccccc3C2=O)CC1 | 15.2 µM
O=C1C=C(Nc2ccccc2)C(=O)c2ccccc21 | 13.9 µM
O=C1C(NCCCN2CCOCC2)=C(Nc2ccccc2)C(=O)c2ccccc21 | > 70 µM (inactive)
COc1ccc(C2=C(N)C(=O)c3ccccc3C2=O)cc1 | > 70 µM (inactive)

Structure (SMILES) | AC50
O=C1C(NS(=O)(=O)c2ccc(Br)s2)=C(N2CCSCC2)C(=O)c2ccccc21 | > 70 µM (inactive)
CCN(CC)CCCCNC1=C(Nc2ccccc2)C(=O)c2ccccc2C1=O | > 70 µM (inactive)
CCN1CCN(C2=C(NS(=O)(=O)c3ccc(Br)s3)C(=O)c3ccccc3C2=O)CC1 | > 70 µM (inactive)
COc1ccc(C(=O)NC2=C(c3ccccc3)C(=O)c3ccccc3C2=O)cc1 | 24.8 µM
O=C(NC1=C(c2ccccc2)C(=O)c2ccccc2C1=O)c1ccc(Br)cc1 | 26.4 µM
C=CCNC1=C(Cl)C(=O)c2ccccc2C1=O | > 70 µM (inactive)
Cc1nc2ccccc2n1/N=C/c1ccc([N+](=O)[O-])s1 | > 70 µM (inactive)
O=C(NC1=C(N2CCCCC2)C(=O)c2ccccc2C1=O)c1ccccc1 | > 70 µM (inactive)
O=C(CNc1cccc2ccccc12)N/N=C/c1ccc([N+](=O)[O-])o1 | > 70 µM (inactive)
O=C1C(NS(=O)(=O)c2ccc(Br)cc2)=C(N2CCOCC2)C(=O)c2ccccc21 | > 70 µM (inactive)
COc1ccc(C2=C(NC(C)=O)C(=O)c3ccccc3C2=O)cc1 | 13.3 µM
Cc1ccc(C(=O)NC2=C(c3ccccc3)C(=O)c3ccccc3C2=O)o1 | 16 µM
CN1CCN(C2=C(NC(=O)c3ccccc3)C(=O)c3ccccc3C2=O)CC1 | 13.6 µM
COc1cccc(-c2cc(C(=O)NC3=C(Cl)C(=O)c4ccccc4C3=O)ccc2OC)c1 | > 70 µM (inactive)
O=C1C(NS(=O)(=O)c2ccc(Br)s2)=C(N2CCCCC2)C(=O)c2ccccc21 | > 70 µM (inactive)
O=C1C(NS(=O)(=O)c2ccc(Br)cc2)=C(c2ccccc2)C(=O)c2ccccc21 | > 70 µM (inactive)
C[C@@H](NC1=C(Nc2ccccc2)C(=O)c2ccccc2C1=O)c1ccccc1 | > 70 µM (inactive)
C=CCNC1=C(N2CCN(C)CC2)C(=O)c2ccccc2C1=O | 20.9 µM
O=C1C(NS(=O)(=O)c2ccc(Br)cc2)=C(N2CCCCC2)C(=O)c2ccccc21 | > 70 µM (inactive)
O=C1C(NS(=O)(=O)c2ccccc2)=C(N2CCOCC2)C(=O)c2ccccc21 | 13.8 µM
NC1=C(NC(=O)c2ccccc2)C(=O)c2ccccc2C1=O | > 70 µM (inactive)

Structure (SMILES) | AC50
CCN(CC)CCCNC1=C(N(C)C(C)=O)C(=O)c2ccccc2C1=O | 6.19 µM
O=C1C(NS(=O)(=O)c2ccc(Br)cc2)=C(c2ccc(OC(F)(F)F)cc2)C(=O)c2ccccc21 | > 70 µM (inactive)
CCN1CCN(C2=C(NS(=O)(=O)c3cccs3)C(=O)c3ccccc3C2=O)CC1 | > 70 µM (inactive)
C=CCNC1=C(Nc2ccccc2)C(=O)c2ccccc2C1=O | > 70 µM (inactive)
O=C(NC1=C(Cl)C(=O)c2ccccc2C1=O)c1ccccc1 | 29.9 µM
CCN1CCN(C2=C(N(C)C(C)=O)C(=O)c3ccccc3C2=O)CC1 | 15.2 µM
COc1ccc(C(=O)NC2=C(c3ccc(OC(F)(F)F)cc3)C(=O)c3ccccc3C2=O)cc1 | 32.2 µM
CN1CCN(C2=C(NS(=O)(=O)c3ccc(Br)s3)C(=O)c3ccccc3C2=O)CC1 | > 70 µM (inactive)
CC(=O)NC1=C(c2ccc3c(c2)oc2ccccc23)C(=O)c2ccccc2C1=O | 24.7 µM
CCN1CCN(C2=C(NC(=O)c3ccccc3)C(=O)c3ccccc3C2=O)CC1 | 25 µM
C=CCNC1=C(N2CCOCC2)C(=O)c2ccccc2C1=O | 22.8 µM
CCN1CCN(C2=C(NC(=O)c3ccc(Br)cc3)C(=O)c3ccccc3C2=O)CC1 | 18.4 µM
O=C1C(Nc2ccccc2)=C(N2CCSCC2)C(=O)c2ccccc21 | > 70 µM (inactive)
COc1ccc(C2=C(NC(=O)c3cccc(Cl)c3)C(=O)c3ccccc3C2=O)cc1 | 16.8 µM
O=C1C(NS(=O)(=O)c2ccccc2)=C(N2CCCCC2)C(=O)c2ccccc21 | > 70 µM (inactive)
O=C(NC1=C(N2CCCCC2)C(=O)c2ccccc2C1=O)c1ccc(Br)cc1 | > 70 µM (inactive)
C=CCNC1=C(NCCCN(CC)CC)C(=O)c2ccccc2C1=O | 22 µM
C=CCNC1=C(N2CCSCC2)C(=O)c2ccccc2C1=O | 11.3 µM
CC(=O)NC1=C(c2ccc(Cl)cc2)C(=O)c2ccccc2C1=O | 10.4 µM
C=CCNC1=C(N2CCCCC2)C(=O)c2ccccc2C1=O | 19.6 µM
